# The list is not random: actives were taken first. Their share in the collection is about 27%.
# CYP2C19 activ: cytochrome P450 2C19 (human) activation | recombinant CYP2C19, luciferin-H EGE luminescence; hits give high values; 0 = fully inhibited enzyme, 1 = untreated enzyme | AID 1025 | P33261 | 96,000 tested, under 10 active | activation factor at 5 µM;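 active means activation factor of at least 2 at 5 µM in the primary screen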;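 further: 0 = wells with 2.5 mM tranylcypromine and 1 = vehicle-only wells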
# CYP2C19 inhib: inhibitors of human CYP2C19; CYP2C19 Supersomes, luciferin-H EGE luminescence, 30 min; P33261; inhibition, % at 5 µM; 21% of 96,000 active; AID 778;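 active means CYP2C19 inhibition above a set limit at 5 µM in the primary screen, cut at about 50% in these data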;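 further: plate controls were negative control wells for no effect and 2.5 mM tranylcypromine positive control for full effect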
# Rev-RRE block: inhibitors of HIV-1 Rev-RRE RNA interaction; inhibition, % at 8 µM; 0.79% of 97,000 active; Rev peptide-RRE RNA binding, FRET; P05866;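 active means inhibition above the screen-wide mean plus 3 SD, cut at about 35% in these data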;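 further: 0% = median DMSO wells and 100% = median Neomycin B control wells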
# Target sequence (P05866 whole entry, looked up): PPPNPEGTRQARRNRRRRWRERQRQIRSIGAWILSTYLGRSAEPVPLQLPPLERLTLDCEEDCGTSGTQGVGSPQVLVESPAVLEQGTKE
#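 System: Cy5-labelled duplex RRE RNA binding fluorescein-labelled HIV Rev peptide; Signal: fluorescein-to-Cy5 FRET, 480 nm excitation; Also added: labelled Rev peptide; Compound: one concentration, 8 µM nominal; Buffer or medium: HEPES pH 7.5 salt buffer with EDTA; Read-out: % inhibition of FRET ratio versus controls; Schedule: 5 min preincubation and 15 min binding, 25 °C.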
# CYP2C9 inhib: inhibitors of human CYP2C9. P11712. CYP2C9 Supersomes, luciferin-H conversion, luminescence. inhibition, % at 5 µM. 20% of 96,000 active. AID 777;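 active means blocking of liver enzyme CYP2C9 beyond about 50% at 5 µM, limit read from the data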
# Target sequence (P11712 whole entry, looked up): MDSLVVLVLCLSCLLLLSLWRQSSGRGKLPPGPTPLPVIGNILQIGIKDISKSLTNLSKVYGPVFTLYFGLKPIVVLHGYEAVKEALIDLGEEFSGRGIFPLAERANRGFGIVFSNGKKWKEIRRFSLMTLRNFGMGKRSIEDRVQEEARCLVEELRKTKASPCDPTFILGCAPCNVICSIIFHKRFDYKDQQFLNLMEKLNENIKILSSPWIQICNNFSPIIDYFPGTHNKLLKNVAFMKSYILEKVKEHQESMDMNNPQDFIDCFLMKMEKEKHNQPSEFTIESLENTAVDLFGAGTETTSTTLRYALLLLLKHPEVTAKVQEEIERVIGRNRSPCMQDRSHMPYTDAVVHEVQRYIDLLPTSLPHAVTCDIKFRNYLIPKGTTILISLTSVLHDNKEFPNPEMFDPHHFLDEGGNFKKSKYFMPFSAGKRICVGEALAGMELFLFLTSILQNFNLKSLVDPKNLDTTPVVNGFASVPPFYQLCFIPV
# Cav32 inh: inhibitors of human Cav3.2 T-type calcium channel; O95180; Cav3.2-expressing cells, Fluo-4 calcium fluorescence FDSS; hits give low values; B-score at 10 µM; 4% of 100,000 active; AID 449739;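 active means single-dose well whose peak fluorescence ratio is a statistical outlier from its plate by either plate-standardised score or position-corrected B-score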
# CYP2C9 activ: activators of human CYP2C9; recombinant CYP2C9, luciferin-H conversion, luminescence; hits give high values; factor 1 = untreated enzyme, 0 = blocked; activation factor at 5 µM; 1.4% of 96,000 active;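 active means activation factor of 2 or more for CYP2C9 at a 5 µM dose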;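 further: 0 = sulfaphenazole-blocked wells and 1 = vehicle-only wells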
# * hit, by the source's call; . = no result shown; [ ] = dose if it differs, or a comment.
SMILES,CYP2C19 activ,CYP2C19 inhib,Rev-RRE block,CYP2C9 inhib,Cav32 inh,CYP2C9 activ
CCOC(=O)c1ccc(NC(=O)Nc2cc(C)on2)cc1,1.1,-5.8,8.2,-8.5,-1.63,1.1
Cc1ccc(S(=O)(=O)N2CCN(C(=O)c3ccccc3)C2C(C)C)cc1 (stereo unspecified),0.6,42.7,8.2,0.4,-1.1,1
COc1cccc(-c2csc(NC(=O)Oc3ccccc3)n2)c1,0.9,13.7,7.8,15.7,-1.2,0.8
O=C1c2cccc3c(Nc4ccccc4Cl)c([N+](=O)[O-])cc(c23)C(=O)N1CCO,0.9,14.0,2.6,23.3,-2.23,0.8
O=C(NCCN1C(=O)CSC1=O)c1ccccc1,1,-0.6,3.0,-13.9,0.112,1.1
COc1ccccc1OCC(=O)NCC1CCCCC1,0.1,94.7*,0.2,-11.1,-0.641,1.1
COc1ccccc1NC(=S)N(CCc1nc2cc(C)c(C)cc2[nH]1)Cc1cccnc1,0.8,19.2,-0.4,-82.5,-0.114,1.8
CCOc1c(OC)ccc2c3c(c(=O)oc12)CCCC3,0.2,75.9*,4.5,-163.2,1.02,2.6*
O=C(COn1nnc2ccc(Cl)cc21)NCc1ccccc1,0.5,47.1,6.5,-15.8,.,1.2
COc1ccc(OCCCSc2ncccn2)cc1,0.4,63.5*,2.9,22.2,-0.12,0.8
CCOC(=O)C1CCN(S(=O)(=O)c2ccc(OCC)cc2)CC1,0.1,94.3*,3.8,-10.6,0.976,1.1
COc1ccccc1Nc1nc(-c2sc(NC(=O)CC(C)C)nc2C)cs1,0.8,15.0,5.5,54.0*,0.0233,0.5
Cc1cccc(NS(=O)(=O)c2cc(C(=O)N3CCc4ccccc4C3)ccc2Cl)c1C,0.6,36.4,1.4,57.9*,-1.93,0.4
C=CCNC(=S)NNC(=O)CCC(O)CCCCC (stereo unspecified),0.8,15.2,1.7,43.1,0.465,0.6
CCN(CC(=O)Nc1ccc([N+](=O)[O-])cc1OC)c1ccccc1,0.5,53.0*,6.0,77.8*,-1.27,0.2
C=C(C)C(=O)Nc1cccc(C2=NOC3(C2)C[C@@H](C(N)=O)N(C(=O)c2ccc(Cl)cc2)C3)c1 (stereo partly specified),.,.,.,.,0.274,.
CN1CC(=O)N/C1=N\C(=O)Nc1ccc2c(c1)N(C)C(=O)CS2,0.9,6.0,5.2,32.7,-0.77,0.7
COc1ccc(C2CC(c3ccccc3)n3nc(NC(=O)c4cccs4)nc3N2)cc1 (stereo unspecified),0.8,18.2,1.5,53.4*,.,0.5
CN1CCN(c2ccc([N+](=O)[O-])c(-n3nc(-c4ccccc4)c4ccccc4c3=O)c2)CC1,0.8,20.1,11.8,45.1,0.226,0.5
Nc1nc2ccc(N3CCOCC3)cc2s1,0.9,11.1,-0.5,8.3,-0.117,0.9
Cc1nnc(SCc2ccon2)n1-c1ccccc1,.,.,8.0,.,0.346,.
CN(C)c1c([N+](=O)[O-])ncn1C,0.9,14.5,2.2,9.1,-0.023,0.9
Cc1cc(NC(=O)COc2ccc(Cl)cc2Cl)n(-c2ccccc2)n1,0.3,71.2*,1.1,34.5,0.0145,0.7
O=C(COc1ccc(Cl)cc1Cl)Nc1nc2n(n1)C(c1ccccc1)CC(=O)N2 (stereo unspecified),1,2.9,10.8,21.3,-3.67*,0.8
Cc1ccc(C2C3=C(CC(C)(C)CC3=O)Nc3onc(C)c32)cc1 (stereo unspecified),0,98.8*,14.9,55.9*,0.18,0.4
SMILES,CYP2C19 activ,CYP2C19 inhib,Rev-RRE block,CYP2C9 inhib,Cav32 inh,CYP2C9 activ
CCc1nn(C)c(-c2n[nH]c(=S)n2N)c1Cl,1.1,-10.3,4.1,-7.0,0.677,1.1
COc1ccc(OC)c(S(=O)(=O)N2CCC(C(=O)Nc3cccc(C(F)(F)F)c3)CC2)c1,0.5,47.8,7.6,-21.4,-9.29*,1.2
CCCS(=O)(=O)c1snnc1C,1.1,-10.0,7.9,7.6,-0.0361,0.9
Cc1ccc(-n2c(CSc3nc(C)cc(C)n3)nnc2SCC(=O)N2CCCC2)cc1,1,-4.2,3.0,3.2,-0.0371,1
Cn1ccnc1SCC(=O)Nc1ccccc1,.,.,5.9,.,0.0307,.
Nc1ccc(Cc2nc3c(ccc4ccccc43)[nH]2)cc1,0.1,85.9*,3.3,33.1,0.000127,0.7
Clc1cccc(Cl)c1Cn1cnc(=NCc2ccco2)c2[nH]cnc21,0.7,30.4,5.6,76.7*,0.71,0.2
O=C(c1ccco1)N1CCN(C(c2ccccn2)c2nnnn2C2CCCC2)CC1 (stereo unspecified),.,.,2.9,.,0.43,.
COc1ccc(S(=O)(=O)N(C)CC(=O)NC2CC2)cc1,0.7,28.0,6.3,-149.8,0.495,2.5*
O=C(Cn1cnc2c(cnn2-c2ccc(Cl)cc2)c1=O)NCC1CCCO1 (stereo unspecified),1,0.1,6.0,7.7,-0.993,0.9
CCOC(=O)C1CCCN(C(=O)c2sc3nc(-c4ccc(F)cc4)cn3c2C)C1 (stereo unspecified),0.8,21.3,3.8,27.8,.,0.7
COc1cccc2cc(C(=O)N(C)C3CCN(C)CC3)c(=O)oc12,1,4.8,8.7,-22.9,0.782,1.2
O=C(OCn1nnc2ccccc2c1=O)c1ccc2c(=O)n3c(nc2c1)CCC3,0.9,11.2,3.8,31.0,0.187,0.7
CC1=C(C(=O)OC2CCCC2)C(c2ccc(C)o2)C2=C(CC(c3cccs3)CC2=O)N1 (stereo unspecified),0.9,14.2,3.5,71.7*,-5.89*,0.3
CC(C)n1nnnc1SCC(=O)NCCc1ccccc1,0.6,39.8,1.3,-0.6,1.13,1
CC1CCCCN1C(=O)CSc1ccc(-c2ccc(F)cc2)nn1 (stereo unspecified),0.4,60.9*,3.8,34.9,2.42,0.7
c1ccc2c(c1)CCN(c1ncnc3c1[nH]c1ccccc13)C2,0,95.4*,.,94.6*,.,0.1
CC1CCCCC1NC(=O)CN1C(=O)NC(Cc2ccccc2)(Cc2ccccc2)C1=O (stereo unspecified),0.4,59.8*,2.2,20.5,.,0.8
CCOc1cc(C(=O)Nc2ccc3c4c(cccc24)C(=O)N3CC)cc(OCC)c1OCC,0.9,6.6,11.3,57.2*,-1.14,0.4
COC(=O)c1ccccc1NC(=O)c1ccccc1N(C)S(C)(=O)=O,0.5,50.0*,6.6,38.9,.,0.6
CS(=O)(=O)N(CC(=O)N1CCN(c2ccc(F)cc2)CC1)c1ccc(F)c(Cl)c1,0.3,71.2*,17.6,-86.8,-2.61,1.9
COc1ccc(C(=O)CSc2nnc(-c3cc4ccccc4cc3O)n2Cc2ccco2)cc1,0.6,43.7,8.1,80.2*,0.123,0.2
COc1ccc(NC(=O)CN(C)S(=O)(=O)c2ccc3c(c2)OCCO3)c2ncccc12,0.8,20.7,13.1,-88.3,-0.208,1.9
COC(=O)C(C(=O)OC)N1C(=O)CCC1=O,1.1,-11.3,8.7,-4.0,0.567,1
Nc1ncnc2c1ncn2CCN1CCOCC1,0.1,90.0*,7.4,48.0,-0.252,0.5
